Results on 12 molecules are retold here after ChEMBL document CHEMBL1144181, “Achiral oligoamines as versatile tool for the development of aspartic protease inhibitors” (Bioorg Med Chem, 2008).

In one experiment the target is Protease (Human immunodeficiency virus 1, UniProt Q9YQ12). In words: Inhibition of recombinant HIV1 protease expressed in Escherichia coli by fluorescence technique.
Experiment [1] is described as follows: Inhibition of Plasmodium recombinant plasmepsin-2 expressed in Escherichia coli by fluorescence technique. Put shortly:
(§1)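 The recombinant enzyme was expressed in E. coli and purified. It was assayed at room temperature in 100 mM NaAc, pH 4.5, with 1 mg/mL BSA and 4% final DMSO. The substrate was Abz-Thr-Ile-Nle-(p-NO2-Phe)-Gln-Arg-NH2, read by fluorescence increase (ex 337, em 410 nm). IC50 came from nonlinear regression of vi/v0 versus inhibitor concentration, and Ki = IC50/[1+(S/Km)].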

Experiment [2] can be described thus: Inhibition of Plasmodium recombinant plasmepsin-4 expressed in Escherichia coli by fluorescence technique. An outline of the steps:
as §1

The next experiment has as its target T1, Renin (Homo sapiens, UniProt P00797).
T1 sequence (P00797 whole entry): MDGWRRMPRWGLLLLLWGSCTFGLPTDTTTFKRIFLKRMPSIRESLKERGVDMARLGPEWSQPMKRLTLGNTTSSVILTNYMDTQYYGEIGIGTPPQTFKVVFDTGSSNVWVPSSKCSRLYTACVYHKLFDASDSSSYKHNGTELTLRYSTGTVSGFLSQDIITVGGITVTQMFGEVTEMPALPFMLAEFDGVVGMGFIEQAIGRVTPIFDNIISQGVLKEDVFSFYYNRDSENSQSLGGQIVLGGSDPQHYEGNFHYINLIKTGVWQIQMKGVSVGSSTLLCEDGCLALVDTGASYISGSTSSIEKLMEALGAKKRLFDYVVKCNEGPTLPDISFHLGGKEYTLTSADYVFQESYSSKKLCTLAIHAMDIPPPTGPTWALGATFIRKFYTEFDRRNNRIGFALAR
Description: Inhibition of recombinant renin by fluorescence technique.

In a further experiment the target is Beta-secretase 1 (Homo sapiens, UniProt P56817). Description: Inhibition of recombinant beta secretase 1 by fluorescence technique.
Experiment [3] is described as follows: Inhibition of pig pepsin by fluorescence technique. The arrangement: species or system Sus scrofa.

Sequence of Beta-secretase 1 (P56817 whole entry): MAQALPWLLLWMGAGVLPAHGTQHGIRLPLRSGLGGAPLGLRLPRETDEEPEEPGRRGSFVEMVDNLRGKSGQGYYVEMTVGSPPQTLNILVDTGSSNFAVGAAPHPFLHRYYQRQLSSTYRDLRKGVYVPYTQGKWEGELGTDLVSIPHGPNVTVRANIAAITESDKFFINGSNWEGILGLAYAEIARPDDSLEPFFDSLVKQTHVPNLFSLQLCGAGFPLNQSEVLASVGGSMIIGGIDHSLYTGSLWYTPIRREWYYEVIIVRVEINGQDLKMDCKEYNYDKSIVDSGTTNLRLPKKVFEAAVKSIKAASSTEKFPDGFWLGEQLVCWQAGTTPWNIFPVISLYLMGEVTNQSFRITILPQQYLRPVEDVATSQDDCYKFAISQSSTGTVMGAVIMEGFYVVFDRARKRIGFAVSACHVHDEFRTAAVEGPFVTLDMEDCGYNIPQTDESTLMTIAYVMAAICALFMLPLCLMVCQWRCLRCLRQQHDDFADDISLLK
Sequence of Protease (Q9YQ12 whole entry): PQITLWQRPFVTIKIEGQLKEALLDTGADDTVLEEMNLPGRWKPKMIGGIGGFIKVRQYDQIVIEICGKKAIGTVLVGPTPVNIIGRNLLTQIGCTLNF

The term Ki denotes a dissociation constant, usually derived from enzyme kinetics or from competition with a known ligand. On to `CC(C)CN(C[C@@H](O)[C@H](Cc1ccccc1)NC(=O)O[C@H]1CCOC1)S(=O)(=O)c1ccc(N)cc1`, for which, on Protease, the Ki was 0.9 µM.

The IC50 is the midpoint of a concentration-inhibition curve. For `O=C(Cc1ccccc1)N(CCCNCCN(Cc1ccccc1)C(=O)Cc1ccccc1)Cc1ccccc1`, the IC50 (at Protease; on Renin; on Beta-secretase 1; in experiment [3]) was above 250 µM each time. Further, the values for the Ki in experiment [1] and in experiment [2] were 63 µM and 56 µM, respectively.

In the case of `Nc1ccc(S(=O)(=O)N(CCCNCCN(Cc2ccccc2)S(=O)(=O)c2ccc(N)cc2)Cc2ccccc2)cc1`, the IC50 (on Protease; at Renin; at Beta-secretase 1; in experiment [3]) was above 250 µM in each case. For the same molecule, the Ki in experiment [1] was found to be 22 µM; in experiment [2], 7.5 µM.

As to `O=S(=O)(c1ccccc1)N(CCNCCN(Cc1ccccc1)S(=O)(=O)c1ccccc1)Cc1ccccc1`, the Ki on Protease turned out to be 3.8 µM; in experiment [1], 7 µM; in experiment [2], 36 µM; in experiment [3], 5.7 µM. The IC50 on Renin and at Beta-secretase 1 was above 250 µM each time.

For the molecule `O=S(=O)(c1ccccc1)N(CCCNCCCN(Cc1ccccc1)S(=O)(=O)c1ccccc1)Cc1ccccc1`, the IC50 (on Protease; at Renin; in experiment [3]) was above 250 µM in each case. The Ki in experiment [1] came out at 21 µM; in experiment [2], 42 µM; on Beta-secretase 1, 150 µM.

In the case of `O=C(Cc1ccccc1)N(CCNCCN(Cc1ccccc1)C(=O)Cc1ccccc1)Cc1ccccc1`, the IC50 (at Protease; at Beta-secretase 1; in experiment [3]) was above 250 µM throughout. For the same molecule, the figures for the inhibitory constant (Ki) (in experiment [1]; in experiment [2]; on Renin) were 91 µM, 98 µM and 5.7 µM, respectively.

As to `CC(C)CN(CCNCCN(CC(C)C)S(=O)(=O)c1ccccc1)S(=O)(=O)c1ccccc1`, the Ki was found to be 10 µM at Protease, 23 µM in experiment [1], 87 µM in experiment [2] and 4.5 µM in experiment [3]. Also, the IC50 at Renin and at Beta-secretase 1 was above 250 µM throughout.

As for `CC(C)CN(CCNCCN(CC(C)C)S(=O)(=O)c1ccc(N)cc1)S(=O)(=O)c1ccc(N)cc1`, the Ki was determined as 6.8 µM in experiment [1], 56 µM in experiment [2] and 4.8 µM in experiment [3]. Also, the IC50 on Renin and on Beta-secretase 1 was above 250 µM in each case.

Turning to `O=S(=O)(c1ccccc1)N(CCCNCCN(Cc1ccccc1)S(=O)(=O)c1ccccc1)Cc1ccccc1`, the Ki came to 14 µM at Protease, 18 µM in experiment [1], 17 µM in experiment [2] and 15 µM in experiment [3]. Also, the IC50 on Renin and at Beta-secretase 1 was above 250 µM in each case.

On to `Nc1ccc(S(=O)(=O)N(CCNCCN(Cc2ccccc2)S(=O)(=O)c2ccc(N)cc2)Cc2ccccc2)cc1`, for which the Ki in experiment [1] is 4.2 µM; in experiment [2], 7.5 µM; in experiment [3] it was 3.9 µM. The IC50 at Renin and on Beta-secretase 1 was above 250 µM throughout.

On to `Nc1ccc(S(=O)(=O)N(CCCNCCCN(Cc2ccccc2)S(=O)(=O)c2ccc(N)cc2)Cc2ccccc2)cc1`, for which the half-maximal inhibitory concentration (IC50) at Protease and at Renin was above 250 µM in each case. Further, the Ki was determined as 2.8 µM in experiment [1], 20 µM in experiment [2], 64 µM at Beta-secretase 1 and 4 µM in experiment [3].

In the case of `O=C(Cc1ccccc1)N(CCCNCCCN(Cc1ccccc1)C(=O)Cc1ccccc1)Cc1ccccc1`, the IC50 (at Protease; at Beta-secretase 1; in experiment [3]) was above 250 µM throughout. Besides, the Ki was found to be 120 µM in experiment [1], 170 µM in experiment [2] and 16 µM at Renin.
